Test results taken from ChEMBL document CHEMBL2331149, “Towards dual antithrombotic compounds - balancing thrombin inhibitory and fibrinogen GPIIb/IIIa binding inhibitory activities of 2,3-dihydro-1,4-benzodioxine derivatives through regio- and stereoisomerism” (Eur J Med Chem, 2013).

Experiments:
Integrin alpha-V/beta-3 = Integrin alpha-V/beta-3 (Homo sapiens, UniProt P05106+P06756); assay: Inhibition of biotinylated fibrinogen binding to human alphavbeta3 integrin receptor after 2 hrs by solid-phase competitive displacement assay; assay type: protein-complex assay
Outline: (§1)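 Solid-phase competition with isolated human receptor (GPIIb/IIIa or GPV/IIIa) adsorbed overnight at 4 °C in Tris/NaCl buffer with 1 mM Ca2+, Mg2+ and Mn2+, pH 7.4. Blocked with 1% BSA. Serially diluted compounds plus biotinylated human fibrinogen incubated 2 h at room temperature. Bound fibrinogen detected with peroxidase anti-biotin antibody and chemiluminescence. Duplicates, at least three runs; IC50 from sigmoid fit.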

Homo sapiens [1] = species: Homo sapiens; assay: Selectivity ratio of Ki for factor 10a (unknown origin) to Ki for thrombin (unknown origin)
Coagulation factor X = Coagulation factor X (Homo sapiens, UniProt P00742); assay: Inhibition of factor 10a (unknown origin) using S-2222 as substrate preincubated with enzyme for 15 mins prior to substrate addition measured every 10 s by amidolytic method
Outline: (§2)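 Chromogenic amidolytic assay read at 405 nm, 25 °C, with final enzyme levels: thrombin 0.5 NIH E/mL with S-2238 at 20 and 40 µM; factor Xa 1 mBAEE E/mL with S-2222 at 100 and 200 µM; trypsin 0.5 nkat/mL with S-2222 at 50 and 100 µM. Inhibitor diluted from DMSO stock to 0.5–100 µM, three concentrations, triplicate. Ki by Cheng–Prusoff from initial rates, averaged over all combinations.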

Homo sapiens [2] = species: Homo sapiens; assay: Selectivity ratio of Ki for trypsin (unknown origin) to Ki for thrombin (unknown origin)
Trypsin = Trypsin (Homo sapiens, UniProt P07477+P07478+P35030); assay: Inhibition of trypsin (unknown origin) using S-2222 as substrate preincubated with enzyme for 15 mins prior to substrate addition measured every 10 s by amidolytic method; assay type: protein assay; outline: as §2
[3] = target: Integrin alpha-IIb/beta-3 (Homo sapiens, UniProt P05106+P08514); assay: Inhibition of biotinylated fibrinogen binding to human GP 2b/3a after 2 hrs by solid-phase competitive displacement assay; assay type: protein-complex assay; outline: as §1
Prothrombin = Prothrombin (Homo sapiens, UniProt P00734); assay: Inhibition of thrombin (unknown origin) using S-2238 as substrate preincubated with enzyme for 15 mins prior to substrate addition measured every 10 s by amidolytic method; outline: as §2

IC50 (Integrin alpha-V/beta-3)	Ratio Ki (Homo sapiens [1])	Ki (Coagulation factor X)	Ratio Ki (Homo sapiens [2])	Ki (Trypsin)	IC50 [3]	Ki (Prothrombin)	Structure (SMILES)
> 200000 nM	19.1	5080 nM	1	267 nM	42600 nM	266 nM	N=C(N)c1ccc(OC[C@H]2COc3ccc(N(Cc4ccccc4)C(=O)C(=O)O)cc3O2)cc1
> 200000 nM	3.46	1510 nM	0.65	283 nM	> 200000 nM	436 nM	CCOC(=O)C(=O)N(Cc1ccccc1)c1ccc2c(c1)OC[C@H](COc1ccc(C(=N)N)cc1)O2.O=C(O)C(F)(F)F
> 200000 nM	35.9	2700 nM	2.71	210 nM	> 200000 nM	77.8 nM	CCOC(=O)C(=O)N(Cc1ccccc1)c1ccc2c(c1)O[C@@H](COc1ccc(C(=N)N)cc1)CO2.O=C(O)C(F)(F)F
> 200000 nM	0.95	637 nM	1.32	894 nM	> 200000 nM	675 nM	CCOC(=O)C(=O)N(Cc1ccccc1)c1ccc2c(c1)O[C@H](COc1ccc(C(=N)N)cc1)CO2.O=C(O)C(F)(F)F
> 200000 nM	1.3	5190 nM	0.3	1550 nM	1210 nM	5180 nM	N=C(N)c1ccc(OC[C@@H]2COc3cc(N(Cc4ccccc4)C(=O)C(=O)O)ccc3O2)cc1
> 200000 nM	1.3	2150 nM	0.39	644 nM	> 200000 nM	1650 nM	CCOC(=O)C(=O)N(Cc1ccccc1)c1ccc2c(c1)OC[C@@H](COc1ccc(C(=N)N)cc1)O2.O=C(O)C(F)(F)F
> 200000 nM	0.47	1270 nM	0.51	1370 nM	17600 nM	2690 nM	N=C(N)c1ccc(OC[C@@H]2COc3ccc(N(Cc4ccccc4)C(=O)C(=O)O)cc3O2)cc1
> 200000 nM	1.17	1960 nM	0.28	463 nM	665 nM	1670 nM	N=C(N)c1ccc(OC[C@H]2COc3cc(N(Cc4ccccc4)C(=O)C(=O)O)ccc3O2)cc1
